Experimental data reported in ChEMBL document CHEMBL4308847, “Discovery, Structure-Activity Relationship, and Biological Characterization of a Novel Series of 6-((1 H-Pyrazolo[4,3- b]pyridin-3-yl)amino)-benzo[ d]isothiazole-3-carboxamides as Positive Allosteric Modulators of the Metabotropic Glutamate Receptor 4 (mGlu4)” (J Med Chem, 2018).
Active and inactive are the calls of the source. The calls are words filed in the database; no cut-off is given here.

Columns and labels:
[1] = Intrinsic clearance in human liver microsomes at 1 uM preincubated for 5 mins followed by NADPH addition measured up to 45 mins by LC-MS/MS analysis; format: ADME, Microsome; details: read-out: CLH
In short: (§1)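 Intrinsic and predicted hepatic clearance derived from liver microsome incubations.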

[2] = Half life in rat administered as iv cassette dose; format: ADME, organism-based; details: in vivo
In short: (§2)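 IV cassette in male Sprague-Dawley rats (~300 g, n = 1 per experiment), cannulated in carotid artery and jugular vein and acclimated about one week. Plasma clearance, Vss, t1/2 and MRT were derived.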

[3] = Clearance in rat administered as iv cassette dose; format: ADME, organism-based; details: in vivo; in short: as §2
[4] = MRT in rat administered as iv cassette dose; format: ADME, organism-based; details: in vivo; in short: as §2
[5] = molecular target: Metabotropic glutamate receptor 4 (Rattus norvegicus, UniProt P31423); assay: (§3) Positive allosteric modulation of rat mGlu4 receptor expressed in HEK cells co-expressing GIRK1/2 assessed as increase in glutamate-induced thallium flux preincubated for 140 secs followed by glutamate addition and measured after 2.5 mins by FluoZin-2-AM dye based fluorescence assay; format: cell-based
Sequence of Metabotropic glutamate receptor 4 (Rattus norvegicus, UniProt P31423) (P31423 whole entry): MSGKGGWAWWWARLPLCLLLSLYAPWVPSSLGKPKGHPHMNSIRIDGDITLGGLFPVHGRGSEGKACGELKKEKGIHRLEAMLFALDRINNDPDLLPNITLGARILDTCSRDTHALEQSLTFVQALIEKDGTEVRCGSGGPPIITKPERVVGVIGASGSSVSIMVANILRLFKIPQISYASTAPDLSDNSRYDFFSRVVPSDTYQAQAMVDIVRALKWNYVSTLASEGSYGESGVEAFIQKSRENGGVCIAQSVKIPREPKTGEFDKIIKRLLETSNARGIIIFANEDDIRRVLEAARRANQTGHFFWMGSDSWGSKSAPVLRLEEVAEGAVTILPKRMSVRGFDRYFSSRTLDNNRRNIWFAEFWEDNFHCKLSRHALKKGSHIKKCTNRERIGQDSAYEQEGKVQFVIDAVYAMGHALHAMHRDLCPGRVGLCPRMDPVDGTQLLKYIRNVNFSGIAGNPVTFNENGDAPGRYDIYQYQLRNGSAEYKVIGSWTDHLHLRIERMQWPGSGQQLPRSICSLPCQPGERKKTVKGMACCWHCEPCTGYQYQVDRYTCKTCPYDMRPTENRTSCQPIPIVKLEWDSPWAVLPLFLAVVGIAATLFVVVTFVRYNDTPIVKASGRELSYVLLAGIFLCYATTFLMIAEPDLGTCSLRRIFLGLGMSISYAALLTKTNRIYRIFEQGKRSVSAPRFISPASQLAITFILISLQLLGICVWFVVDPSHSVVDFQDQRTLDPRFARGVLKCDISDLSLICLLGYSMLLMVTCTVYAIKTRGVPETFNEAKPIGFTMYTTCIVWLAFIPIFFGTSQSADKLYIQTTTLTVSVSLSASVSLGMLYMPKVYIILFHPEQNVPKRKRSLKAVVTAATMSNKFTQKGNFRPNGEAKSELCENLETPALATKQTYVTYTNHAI
In short: (§4)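 HEK cells co-expressing rat mGlu4 and GIRK1/2 were loaded for 1 h at room temperature with FluoZin-2 AM (330 nM final) in HBSS/20 mM HEPES pH 7.4. Compound was incubated 140 s, then thallium buffer with or without agonist was added. Reading continued for 2.5 min at room temperature. Potency was fitted by four-parameter logistic.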

[6] = molecular target: Metabotropic glutamate receptor 4 (Rattus norvegicus) (UniProt P31423); assay: as §3, with “assay relative to control” for “assay”; format: cell-based; in short: as §4
Sequence of Metabotropic glutamate receptor 4 (Rattus norvegicus) (P31423 whole entry): as above

[7] = molecular target: T1, Metabotropic glutamate receptor 4 (Homo sapiens, UniProt Q14833); assay: (§5) Positive allosteric modulation of human mGlu4 receptor expressed in CHO cells co-expressing Gqi5 assessed as increase in glutamate-induced calcium mobilization preincubated for 142 secs followed by EC20 glutamate addition and subsequent EC80 glutamate addition after 147 secs by Fluo-4-AM dye based fluorescence assay; format: functional, cell-based
T1 sequence (Q14833 whole entry): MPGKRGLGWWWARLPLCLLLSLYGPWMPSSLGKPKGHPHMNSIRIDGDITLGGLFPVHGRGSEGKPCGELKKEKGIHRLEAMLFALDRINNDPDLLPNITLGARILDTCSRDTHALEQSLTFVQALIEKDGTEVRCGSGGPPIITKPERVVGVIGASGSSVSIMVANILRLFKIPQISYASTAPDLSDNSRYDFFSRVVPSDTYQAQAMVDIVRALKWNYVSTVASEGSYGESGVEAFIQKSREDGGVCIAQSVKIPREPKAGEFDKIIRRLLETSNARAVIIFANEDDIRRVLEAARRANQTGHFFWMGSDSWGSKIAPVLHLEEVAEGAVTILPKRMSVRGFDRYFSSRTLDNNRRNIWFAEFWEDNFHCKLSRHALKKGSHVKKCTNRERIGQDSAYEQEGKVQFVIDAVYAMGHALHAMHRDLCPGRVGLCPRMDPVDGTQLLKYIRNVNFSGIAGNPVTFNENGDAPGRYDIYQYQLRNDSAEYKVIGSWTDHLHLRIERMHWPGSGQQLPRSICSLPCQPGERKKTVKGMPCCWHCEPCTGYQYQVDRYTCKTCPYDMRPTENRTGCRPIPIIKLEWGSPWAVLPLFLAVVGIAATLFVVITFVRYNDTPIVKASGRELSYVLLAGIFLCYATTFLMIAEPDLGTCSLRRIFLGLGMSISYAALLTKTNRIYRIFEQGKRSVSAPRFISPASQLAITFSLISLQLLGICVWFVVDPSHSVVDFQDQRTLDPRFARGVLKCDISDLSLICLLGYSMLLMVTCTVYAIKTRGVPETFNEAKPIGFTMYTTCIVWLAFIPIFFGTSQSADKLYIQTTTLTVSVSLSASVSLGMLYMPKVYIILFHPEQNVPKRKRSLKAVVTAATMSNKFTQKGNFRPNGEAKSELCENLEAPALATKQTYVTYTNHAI
In short: (§6)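 CHO cells expressing human mGlu4 and Gqi5, plated at 30,000 cells/well and grown overnight at 37 °C, 5% CO2. Cells were loaded with 1 μM Fluo-4 AM for 45 min at 37 °C in HBSS/20 mM HEPES/2.5 mM probenecid. Compounds were run as 10-point, 1:3 dilution series. After 142 s, EC20 glutamate was added; 147 s later, EC80 glutamate. Fluorescence was normalized to the maximal glutamate response. EC50 and %Glu Max were fitted by four-parameter logistic, with maximum normalized to PHCCC.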

[8] = molecular target: T2, AhR (read out as CYP1A2 induction) (Homo sapiens, UniProt P35869); assay: Activation of AhR (unknown origin) assessed as CYP1A2 induction relative to control; format: ADME
T2 sequence (P35869 whole entry): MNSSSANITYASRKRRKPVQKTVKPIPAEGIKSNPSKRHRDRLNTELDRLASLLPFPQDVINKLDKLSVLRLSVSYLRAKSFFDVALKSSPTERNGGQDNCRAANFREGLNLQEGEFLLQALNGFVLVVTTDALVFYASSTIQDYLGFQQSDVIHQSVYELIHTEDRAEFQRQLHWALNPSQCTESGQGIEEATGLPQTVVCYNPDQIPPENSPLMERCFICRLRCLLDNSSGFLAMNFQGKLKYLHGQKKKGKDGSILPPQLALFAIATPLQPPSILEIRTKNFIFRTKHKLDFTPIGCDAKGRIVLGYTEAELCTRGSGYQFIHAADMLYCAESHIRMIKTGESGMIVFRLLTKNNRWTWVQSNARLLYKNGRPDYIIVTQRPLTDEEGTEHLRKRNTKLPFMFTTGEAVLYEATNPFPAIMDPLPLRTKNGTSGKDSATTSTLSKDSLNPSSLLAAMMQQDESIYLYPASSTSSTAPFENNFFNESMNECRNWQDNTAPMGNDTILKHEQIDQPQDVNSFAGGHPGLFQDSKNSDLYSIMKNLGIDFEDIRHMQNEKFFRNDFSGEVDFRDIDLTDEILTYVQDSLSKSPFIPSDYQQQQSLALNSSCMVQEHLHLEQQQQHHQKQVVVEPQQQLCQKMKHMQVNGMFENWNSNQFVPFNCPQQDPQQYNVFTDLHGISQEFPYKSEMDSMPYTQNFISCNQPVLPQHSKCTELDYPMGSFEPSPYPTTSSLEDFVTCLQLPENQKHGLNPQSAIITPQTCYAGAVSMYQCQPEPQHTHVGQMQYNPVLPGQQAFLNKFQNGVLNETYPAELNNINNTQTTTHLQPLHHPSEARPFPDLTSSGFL

[9] = molecular target: T1, Metabotropic glutamate receptor 4; assay: as §5, with “measured” for “subsequent EC80 glutamate addition”, “assay relative to control” for “assay”; format: functional, cell-based; in short: as §6
[10] = molecular target: T3, Cytochrome P450 1A2 (Homo sapiens, UniProt P05177); assay: Inhibition of CYP1A2 in human liver microsomes using phenacetin as substrate preincubated for 15 mins followed by substrate addition and measured after 8 mins by LC-MS/MS analysis; format: ADME
T3 sequence (P05177 whole entry): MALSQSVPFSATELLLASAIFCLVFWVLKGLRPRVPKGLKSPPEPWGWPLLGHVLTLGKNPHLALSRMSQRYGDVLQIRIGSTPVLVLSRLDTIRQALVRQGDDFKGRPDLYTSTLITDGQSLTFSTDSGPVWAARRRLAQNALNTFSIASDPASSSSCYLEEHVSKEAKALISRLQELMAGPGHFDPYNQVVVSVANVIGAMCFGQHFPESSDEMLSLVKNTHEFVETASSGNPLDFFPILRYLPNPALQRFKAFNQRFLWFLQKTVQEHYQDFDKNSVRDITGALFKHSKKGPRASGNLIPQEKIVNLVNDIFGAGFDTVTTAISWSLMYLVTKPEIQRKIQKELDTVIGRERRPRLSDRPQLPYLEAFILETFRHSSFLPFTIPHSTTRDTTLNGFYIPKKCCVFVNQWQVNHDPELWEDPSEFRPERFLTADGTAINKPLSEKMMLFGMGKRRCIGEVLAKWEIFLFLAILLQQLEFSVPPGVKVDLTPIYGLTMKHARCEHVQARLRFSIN
In short: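 IC50 for CYP1A2 inhibition determined in human liver microsomes using specific probe substrate-metabolite pairs.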

[11] = Intrinsic clearance in rat liver microsomes at 1 uM preincubated for 5 mins followed by NADPH addition measured up to 45 mins by LC-MS/MS analysis; format: ADME, Microsome; details: read-out: CLH; in short: as §1
[12] = Volume of distribution at steady state in rat administered as iv cassette dose; format: ADME, organism-based; details: in vivo, read-out: Vdss; in short: as §2
[13] = Fraction unbound in human plasma after 4 hrs by equilibrium dialysis method; format: ADME, cell-free
[14] = Fraction unbound in rat plasma after 4 hrs by equilibrium dialysis method; format: ADME, cell-free
[15] = Drug uptake in rat brain administered as iv cassette dose; format: ADME, organism-based; details: in vivo
In short: (§7)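 Cassette dosing in male Sprague-Dawley rats (~300 g, n = 1 per experiment), with carotid artery and jugular vein catheters. Animals acclimated about one week with food and water ad libitum. Plasma (ng/mL) and brain (ng/g) levels were measured and Kp calculated.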

[16] = Brain to plasma partition coefficient, Kp of the compound in rat administered as iv cassette dose; format: ADME, organism-based; in short: as §7
[17] = Plasma concentration in rat administered as iv cassette dose; format: ADME, organism-based; details: in vivo; in short: as §7
[18] = tested on: Rattus norvegicus; assay: Reversal of haloperidol-induced catalepsy in Sprague-Dawley rat assessed as decrease in latency to remove forepaws from bar at 10 mg/kg, po administered 30 mins prior to test; format: functional, organism-based
In short: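 Male Sprague-Dawley rats were randomized and given haloperidol 0.75 mg/kg i.p., then 60 min in home cage. Vehicle or compound (10 mg/kg) was given orally 30 min before catalepsy testing, N = 11–12 rats/group. Data analyzed by one-way ANOVA with Dunnett's test versus vehicle + haloperidol.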

CLint scaled at 1 µM [1]	half-life [2]	clearance [3]	MRT [4]	EC50 [5]	%max [6]	EC50 [7]	Emax [8]	%max [9]	IC50 [10]	CLint scaled at 1 µM [11]	Vd [12]	fraction unbound at 4 h [13]	fraction unbound at 4 h [14]	Drug uptake [15]	Kp ([16]; brain and plasma, read-out: Kp)	Cp [17]	Drug uptake ([15]; BLD = below limit of detection)	Kp ([16]; brain, BLD = below limit of detection)	Structure (SMILES)	Activity [18]
81.4 mL/min/kg	107 min	38 mL/min/kg	60.6 min	209 nM	108%	227 nM	> 50%	81.9%	700 nM	30.1 mL/min/kg	2.5 L/kg	0.066	0.079	–	–	–	–	–	Cc1noc2ccc(Nc3n[nH]c4ncccc34)cc12	–
114 mL/min/kg	28.6 min	24.3 mL/min/kg	37.2 min	65 nM	127%	137 nM	> 50%	85.4%	200 nM	3 mL/min/kg	0.9 L/kg	0.066	0.064	–	–	–	–	–	Cc1noc2ccc(Nc3n[nH]c4nccnc34)cc12	–
24.2 mL/min/kg	54.8 min	64.6 mL/min/kg	31.6 min	123 nM	111%	1570 nM	> 50%	80.6%	< 100 nM	33.4 mL/min/kg	2 L/kg	0.054	0.076	–	–	–	–	–	Cc1noc2ccc(Nc3n[nH]c4cc(F)cnc34)cc12	–
2.6 mL/min/kg	–	–	–	82.2 nM	86.6%	26 nM	–	68.1%	> 30000 nM	8.3 mL/min/kg	–	0.004	0.007	55.6 ng/g	0.08	690 ng/mL	–	–	O=C(NC1CC(F)(F)C1)c1nsc2cc(Nc3n[nH]c4nccnc34)ccc12	–
–	–	–	–	–	–	–	–	–	–	–	–	–	–	–	–	–	–	–	Fc1ccc(Nc2n[nH]c3cccnc23)cc1Cl	Active
54 mL/min/kg	–	–	–	139 nM	103%	52.4 nM	–	71%	> 30000 nM	393 mL/min/kg	–	0.021	0.029	35.5 ng/g	0.14	249 ng/mL	–	–	O=C(c1nsc2cc(Nc3n[nH]c4cccnc34)ccc12)N1CCC(F)(F)CC1	–
42.3 mL/min/kg	45.9 min	23.2 mL/min/kg	–	518 nM	102%	514 nM	–	85.5%	3000 nM	281 mL/min/kg	–	0.013	0.008	145 ng/g	1.2	117 ng/mL	–	–	c1cnc2c(Nc3ccc4c(C5CCCC5)noc4c3)n[nH]c2n1	–
298 mL/min/kg	–	–	–	–	–	68.1 nM	–	76.7%	–	2940 mL/min/kg	–	0.006	< 0.001	–	–	511 ng/mL	Bld	Bld	CN(C(=O)c1nsc2cc(Nc3n[nH]c4cccnc34)ccc12)C1CC(F)(F)C1	–
31.1 mL/min/kg	31.2 min	81.1 mL/min/kg	38.4 min	53 nM	114%	274 nM	> 50%	77.7%	< 100 nM	66.4 mL/min/kg	3.1 L/kg	0.029	0.05	–	–	–	–	–	Cc1noc2c(F)cc(Nc3n[nH]c4cccnc34)cc12	–
50.2 mL/min/kg	34.7 min	30.5 mL/min/kg	38 min	169 nM	114%	122 nM	> 50%	74.7%	< 100 nM	110 mL/min/kg	1.2 L/kg	0.028	0.033	–	–	–	–	–	Cc1noc2c(F)cc(Nc3n[nH]c4ncccc34)cc12	–
